Assay results collected from several papers.
Protocols differ between the studies behind these lines. ≈ marks a conversion by molar mass, not a printed value.
Organism: Pichia kudriavzevii
Observed: microbial growth
Strain: ATCC6258

Compound | test | setting | MIC [mg/L]
CCCCCOc1c(OC)cc(NC(C)CCCNC(=O)C(N)CC(C)C)c2nc(C(C)(C)C)ccc12 (stereo not shown) | – | – | 10 (≈ 19.4 µM)
C=C(C)[C@@H]1CC[C@]2(C)CC[C@]3(C)[C@H](CC[C@@H]4[C@@]5(C)CC[C@H](O)C(C)(C)[C@@H]5CC[C@]43C)[C@@H]12 | broth dilution | 48 h | 250 (≈ 586 µM)
CCCCCCCCCCCCCCN1CCNCC1 | broth dilution | 48 h | 0.975 (≈ 3.45 µM)
CC1(C)CC[C@]2(C(=O)O)CC[C@]3(C)C(=CC[C@@H]4[C@@]5(C)CC[C@H](O)C(C)(C)[C@@H]5CC[C@]43C)[C@@H]2C1 | broth dilution | 48 h | 500 (≈ 1090 µM)
CCCCCCCCCN1CCNCC1 | broth dilution | 48 h | 31.3 (≈ 147 µM)
C[C@@H]1[C@H](O)[C@@H](C)/C=C/C=C/C=C/C=C/C=C/C=C/C=C/[C@H](O[C@@H]2O[C@H](C)[C@@H](O)[C@H](N)[C@@H]2O)C[C@@H]2O[C@](O)(C[C@@H](O)C[C@@H](O)[C@H](O)CC[C@@H](O)C[C@@H](O)CC(=O)O[C@H]1C)C[C@H](O)[C@H]2C(=O)O | – | – | 1.25 (≈ 1.35 µM)
OC(Cn1cncn1)(Cn1cncn1)c1ccc(F)cc1F | broth dilution | – | 32 (≈ 104 µM)
OC(CNCCN1CCOCC1)(Cn1cncn1)c1ccc(F)cc1F (stereo not shown) | broth dilution | 48 h | > 31.3
CCCCCCCOc1c(OC)cc(NC(C)CCCNC(=O)C(N)C(C)CC)c2nc(C(C)(C)C)ccc12 (stereo not shown) | – | – | 10 (≈ 18.4 µM)
OC(Cn1cncn1)(Cn1cncn1)c1ccc(F)cc1F | broth dilution | 48 h | 50 (≈ 163 µM)
